Test results taken from ChEMBL document CHEMBL1133370, “N-(sulfonamido)alkyl[tetrahydro-1H-benzo[e]indol-2-yl]amines: potent antagonists of human neuropeptide Y Y5 receptor” (Bioorg Med Chem Lett, 2000).

Biological target: T1, Neuropeptide Y receptor type 5 (Homo sapiens, UniProt Q15761)
T1 sequence (Q15761 whole entry): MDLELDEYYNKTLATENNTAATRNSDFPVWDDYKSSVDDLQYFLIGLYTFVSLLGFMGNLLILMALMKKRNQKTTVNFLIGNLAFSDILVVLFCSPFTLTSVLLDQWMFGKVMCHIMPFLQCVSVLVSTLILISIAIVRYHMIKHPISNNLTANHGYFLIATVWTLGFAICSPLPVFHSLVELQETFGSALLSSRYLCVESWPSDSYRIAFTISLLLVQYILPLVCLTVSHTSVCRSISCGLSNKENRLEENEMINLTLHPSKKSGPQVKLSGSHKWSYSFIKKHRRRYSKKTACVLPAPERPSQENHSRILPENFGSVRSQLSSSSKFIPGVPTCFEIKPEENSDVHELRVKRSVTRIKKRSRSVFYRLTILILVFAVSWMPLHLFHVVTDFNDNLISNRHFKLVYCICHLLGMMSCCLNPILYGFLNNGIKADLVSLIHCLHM
Test: Binding affinity for human Neuropeptide Y receptor type 5 in HEK293 cells
Format: cell-based
In short: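 Membranes from HEK293 cells stably transfected with human NPY5 cDNA, prepared in 20 mM HEPES buffer with NaCl, 0.22 mM KH2PO4, 1.3 mM CaCl2, 0.8 mM MgSO4, pH 7.4. Centrifuged, washed, membrane radioactivity gamma-counted. Non-specific binding with 300 nM NPY. IC50 is 50% inhibition of specific binding, averaged over ≥2 experiments.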

SMILES	IC50
COc1ccc2c(c1)CCC(NCCc1ccc(OC)c(OC)c1)C2Cc1ccccc1 (stereo not drawn)	~1000 nM
COc1ccc2c(c1)CCC1N=C(NC(C)=O)CC21 (stereo not drawn)	> 1000 nM
O=C(NC1=NC2CCc3ccccc3C2C1)[C@H]1CC[C@H](CNS(=O)(=O)c2ccccc2)CC1 (stereo partly drawn)	60 nM
COc1ccc2c(c1)CCC1N=C(NC(=O)[C@H]3CC[C@H](CNS(=O)(=O)c4ccccc4F)CC3)CC21 (stereo partly drawn)	121 nM
N[C@@H](CCCCNS(=O)(=O)c1ccccc1F)C(=O)NC1=NC2CCc3cc(F)ccc3C2C1 (stereo partly drawn)	202 nM

Second part, the compound after the results:

IC50	SMILES
39 nM	O=S(=O)(NC[C@H]1CC[C@H](CNC2=NC3CCc4ccccc4C3C2)CC1)c1ccccc1 (stereo partly drawn)
57 nM	COc1ccc2c(c1)CCC1N=C(NC[C@H]3CC[C@H](CNS(=O)(=O)c4ccccc4)CC3)CC21 (stereo partly drawn)
1 nM	O=S(=O)(NC[C@H]1CC[C@H](CNC2=NC3CCc4cc(O)ccc4C3C2)CC1)c1ccccc1 (stereo partly drawn)
111 nM	O=C(NC1=NC2CCc3cc(Cl)ccc3C2C1)[C@H]1CC[C@H](CNS(=O)(=O)c2ccccc2)CC1 (stereo partly drawn)
91 nM	COc1ccc2c(c1)CCC1N=C(NC(=O)[C@H]3CC[C@H](CNS(=O)(=O)c4ccccc4)CC3)CC21 (stereo partly drawn)
35 nM	COc1ccc2c(c1)CCC1N=C(NC[C@H]3CC[C@H](CNS(=O)(=O)c4ccccc4F)CC3)CC21 (stereo partly drawn)
54 nM	O=S(=O)(NC[C@H]1CC[C@H](CNC2=NC3CCc4cc(Cl)ccc4C3C2)CC1)c1ccccc1 (stereo partly drawn)
9 nM	O=C(NC1=NC2CCc3cc(O)ccc3C2C1)[C@H]1CC[C@H](CNS(=O)(=O)c2ccccc2)CC1 (stereo partly drawn)
